Assay results reported in ChEMBL document CHEMBL1155469, “Peptide nucleic acids conjugated to short basic peptides show improved pharmacokinetics and antisense activity in adipose tissue” (J Med Chem, 2010).
The source made the active and inactive calls. The calls are words filed in the database; no cut-off is given here.

Tests used:
Mus musculus [1] = assay: Acute toxicity in Balb/C mouse assessed as reduction in body weight at 1.5 to 6.0 umol/kg, ip administered thrice a week for 2 weeks measured 48 hrs after last dose; type: organism-based; details: in vivo
In short: (§1)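 Male Balb/c mice aged 6–8 weeks, n=4 per group, dosed i.p. with compound suspended in PBS and filter sterilized, 10 ul/g body weight. Body weight tracked throughout the live phase. Under isoflurane anaesthesia, terminal cardiac-puncture bleed; serum taken for transaminases and other chemistries. Sacrifice by cervical dislocation 48 h after last dose, with liver and spleen weighed at necropsy. Kidneys examined by histopathology.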

Mus musculus [2] = assay: Acute toxicity in Balb/C mouse assessed as change in spleen weight at 1.5 to 6.0 umol/kg, ip administered thrice a week for 2 weeks measured 48 hrs after last dose; type: organism-based; details: in vivo; in short: as §1
Mus musculus [3] = assay: Acute toxicity in Balb/C mouse assessed as change in liver weight at 1.5 to 6.0 umol/kg, ip administered thrice a week for 2 weeks measured 48 hrs after last dose; type: organism-based; details: in vivo; in short: as §1
Mus musculus [4] = assay: Acute toxicity in Balb/C mouse assessed as change in plasma chemistry at 1.5 to 6.0 umol/kg, ip administered thrice a week for 2 weeks measured 48 hrs after last dose; type: organism-based; details: in vivo; in short: as §1
Mus musculus [5] = assay: Inhibition of IR expression in Balb/C mouse liver assessed as reduction in IR-B transcript at 6.0 umol/kg, ip administered thrice a week for 2 weeks measured 48 hrs after last dose […]; type: functional, organism-based
In short: (§2)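 Male Balb/c mice, n=4 per group, dosed i.p. in PBS and sacrificed 48 h after last dose. Liver, kidney and adipose tissue homogenised at once in 4 M guanidine isothiocyanate, 25 mM EDTA, 50 mM Tris-HCl pH 6. RNA purified on columns and run by fluorescence-based quantitative RT-PCR. Target transcript levels normalised to cyclophilin A and expressed relative to saline-treated controls.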

Mus musculus [6] = assay: Inhibition of IR expression in Balb/C mouse kidney assessed as upregulation of IR-A transcript at 6.0 umol/kg, ip administered thrice a week for 2 weeks measured 48 hrs after last dose […]; type: functional, organism-based; in short: as §2
Mus musculus [7] = assay: Inhibition of IR expression in Balb/C mouse kidney assessed as upregulation of IR-A transcript at 1.5 umol/kg, ip administered thrice a week for 2 weeks measured 48 hrs after last dose […]; type: functional, organism-based; in short: as §2
Mus musculus [8] = assay: Inhibition of IR expression in Balb/C mouse kidney assessed as reduction in IR-B transcript at 6.0 umol/kg, ip administered thrice a week for 2 weeks measured 48 hrs after last dose […]; type: functional, organism-based; in short: as §2
Mus musculus [9] = assay: Inhibition of IR expression in Balb/C mouse kidney assessed as reduction in IR-B transcript at 1.5 umol/kg, ip administered thrice a week for 2 weeks measured 48 hrs after last dose […]; type: functional, organism-based; in short: as §2
Mus musculus [10] = assay: Inhibition of IR expression in Balb/C mouse adipose tissue assessed as reduction in IR-B transcript at 6.0 umol/kg, ip administered thrice a week for 2 weeks measured 48 hrs after last dose […]; type: functional; in short: as §2
Mus musculus [11] = assay: Inhibition of IR expression in Balb/C mouse adipose tissue assessed as upregulation of IR-A transcript at 6.0 umol/kg, ip administered thrice a week for 2 weeks measured 48 hrs after last dose by […]; type: functional; in short: as §2
Mus musculus [12] = assay: Inhibition of IR expression in Balb/C mouse liver assessed as upregulation of IR-A transcript at 6.0 umol/kg, ip administered thrice a week for 2 weeks measured 48 hrs after last dose by quantitative RT-PCR analysis
Mus musculus [13] = assay: Inhibition of IR expression in Balb/C mouse liver assessed as upregulation of IR-A transcript at 1.5 umol/kg, ip administered thrice a week for 2 weeks measured 48 hrs after last dose by quantitative RT-PCR analysis
BCL1 [14] = assay: Inhibition of PTEN expression in mouse BCL1 cells after 62 hrs by Western blotting; type: functional, cell-based; details: BCL1, 62 h
In short: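 BCL1 cells were grown in DMEM with 10% FBS at 37 °C, 5% CO2. Compound was delivered to 2×10^6 cells by electroporation (200 V, 1000 uF, 13 ohms), and cells were harvested 62 h later. Western blot of RIPA lysates used rabbit anti-PTEN and anti-CD40 (1:1000) with HRP secondary and ECL detection. PTEN was normalized to CD40. n=3, mean ± SD.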

Mus musculus [15] = assay: Toxicity in Balb/C mouse assessed as change in body weight at 40 mg/kg, ip administered thrice a week for 2 weeks measured 48 hrs after last dose; type: organism-based; design: dose 40 mg/kg, route intraperitoneal; details: in vivo
In short: (§3)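 Male Balb/c mice, 6–8 wk, n=4/group, received compound i.p. in PBS (10 ul/g) 3x/wk for 2 wk. Body weight was monitored throughout. At 48 h after the last dose, mice were anesthetized with isoflurane and bled by cardiac puncture. Serum AST, ALT, BUN, bilirubin, glucose and triglycerides were compared with the saline group. ALT rise below 2x normal was counted as absent.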

Mus musculus [16] = assay: Toxicity in Balb/C mouse assessed as change in serum AST levels at 40 mg/kg, ip administered thrice a week for 2 weeks measured 48 hrs after last dose; type: organism-based; design: dose 40 mg/kg, route intraperitoneal; details: in vivo; in short: as §3
Mus musculus [17] = assay: Toxicity in Balb/C mouse assessed as change in serum ALT levels at 40 mg/kg, ip administered thrice a week for 2 weeks measured 48 hrs after last dose; type: organism-based; design: dose 40 mg/kg, route intraperitoneal; details: in vivo; in short: as §3
Mus musculus [18] = assay: Toxicity in Balb/C mouse assessed as change in blood urea nitrogen levels at 40 mg/kg, ip administered thrice a week for 2 weeks measured 48 hrs after last dose; type: organism-based; design: dose 40 mg/kg, route intraperitoneal; details: in vivo; in short: as §3
Mus musculus [19] = assay: Toxicity in Balb/C mouse assessed as change in serum bilirubin levels at 40 mg/kg, ip administered thrice a week for 2 weeks measured 48 hrs after last dose; type: organism-based; design: dose 40 mg/kg, route intraperitoneal; details: in vivo; in short: as §3
Mus musculus [20] = assay: Toxicity in Balb/C mouse assessed as change in serum glucose levels at 40 mg/kg, ip administered thrice a week for 2 weeks measured 48 hrs after last dose; type: organism-based; design: dose 40 mg/kg, route intraperitoneal; details: in vivo; in short: as §3
Mus musculus [21] = assay: Toxicity in Balb/C mouse assessed as change in serum triglyceride levels at 40 mg/kg, ip administered thrice a week for 2 weeks measured 48 hrs after last dose; type: organism-based; design: dose 40 mg/kg, route intraperitoneal; details: in vivo; in short: as §3
Mus musculus [22] = assay: Inhibition of PTEN expression in Balb/C mouse liver at 40 mg/kg, ip administered thrice a week for 2 weeks measured 48 hrs after last dose by Western blot analysis; type: functional, organism-based; design: dose 40 mg/kg
In short: (§4)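 Male Balb/c mice, 6–8 wk, n=4/group, dosed i.p. in PBS 3x/wk for 2 wk and killed 48 h after the last dose. Tissue was homogenized in RIPA buffer with protease inhibitors, and protein was measured by Lowry assay. Lysates were run on 10% PAGE and blotted to PVDF. Blots were probed with rabbit anti-PTEN (1:1000) and HRP anti-rabbit (1:2500), with ECL detection.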

Mus musculus [23] = assay: Inhibition of PTEN expression in Balb/C mouse kidney at 40 mg/kg, ip administered thrice a week for 2 weeks measured 48 hrs after last dose by Western blot analysis; type: functional, organism-based; design: dose 40 mg/kg; in short: as §4
BCL1 [24] = assay: Inhibition of CD40 protein expression in mouse BCL1 cells after 62 hrs by Western blotting; type: functional, cell-based; details: BCL1, 62 h

Structure (SMILES): COCCO[C@@H]1[C@H](OP(=O)(S)OC[C@H]2O[C@@H](n3cnc4c(N)ncnc43)[C@H](OCCOC)[C@@H]2O)[C@@H](COP(=O)(S)O[C@H]2[C@@H](OCCOC)[C@H](n3ccc(N)nc3=O)O[C@@H]2COP(=O)(S)O[C@H]2[C@@H](OCCOC)[C@H](n3cnc4c(N)ncnc43)O[C@@H]2COP(=O)(S)O[C@H]2[C@@H](OCCOC)[C@H](n3ccc(N)nc3=O)O[C@@H]2COP(=O)(S)O[C@H]2[C@@H](OCCOC)[C@H](n3cnc4c(=O)[nH]c(N)nc43)O[C@@H]2COP(=O)(S)O[C@H]2[C@@H](OCCOC)[C@H](n3cnc4c(=O)[nH]c(N)nc43)O[C@@H]2COP(=O)(S)O[C@H]2[C@@H](OCCOC)[C@H](n3ccc(N)nc3=O)O[C@@H]2COP(=O)(S)O[C@H]2C[C@H](n3cc(C)c(=O)[nH]c3=O)O[C@@H]2COP(=O)(S)O[C@H]2[C@@H](OCCOC)[C@H](n3ccc(N)nc3=O)O[C@@H]2COP(=O)(S)O[C@H]2[C@@H](OCCOC)[C@H](n3ccc(N)nc3=O)O[C@@H]2COP(=O)(S)O[C@H]2C[C@H](n3cc(C)c(=O)[nH]c3=O)O[C@@H]2COP(=O)(S)O[C@H]2[C@@H](OCCOC)[C@H](n3cnc4c(=O)[nH]c(N)nc43)O[C@@H]2COP(=O)(S)O[C@H]2C[C@H](n3cc(C)c(=O)[nH]c3=O)O[C@@H]2COP(=O)(S)O[C@H]2[C@@H](OCCOC)[C@H](n3ccc(N)nc3=O)O[C@@H]2COP(=O)(S)O[C@H]2[C@@H](OCCOC)[C@H](n3cnc4c(N)ncnc43)O[C@@H]2COP(=O)(S)O[C@H]2C[C@H](n3cc(C)c(=O)[nH]c3=O)O[C@@H]2COP(=O)(S)O[C@H]2[C@@H](OCCOC)[C@H](n3ccc(N)nc3=O)O[C@@H]2COP(=O)(S)O[C@H]2[C@@H](OCCOC)[C@H](n3ccc(N)nc3=O)O[C@@H]2COP(=O)(S)O[C@H]2[C@@H](OCCOC)[C@H](n3cnc4c(N)ncnc43)O[C@@H]2CO)O[C@H]1n1ccc(N)nc1=O (some centres undefined)
- Activity (Mus musculus [1]): Non-toxic
- Activity (Mus musculus [2]): Non-toxic
- Activity (Mus musculus [3]): Non-toxic
- Activity (Mus musculus [4]): Non-toxic
- Activity (Mus musculus [5]): Active
- Activity (Mus musculus [6]): Active
- Activity (Mus musculus [7]): Active
- Activity (Mus musculus [8]): inactive
- Activity (Mus musculus [9]): inactive
- Activity (Mus musculus [10]): Active
- Activity (Mus musculus [11]): Active
- Activity (Mus musculus [12]): Active
- Activity (Mus musculus [13]): Active

Structure (SMILES): COCCO[C@@H]1[C@H](OP(=O)(S)OC[C@H]2O[C@@H](n3cc(C)c(=O)[nH]c3=O)C[C@@H]2OP(=O)(S)OC[C@H]2O[C@@H](n3ccc(N)nc3=O)[C@H](OCCOC)[C@@H]2OP(=O)(S)OC[C@H]2O[C@@H](n3cnc4c(N)ncnc43)[C@H](OCCOC)[C@@H]2OP(=O)(S)OC[C@H]2O[C@@H](n3cnc4c(=O)[nH]c(N)nc43)[C@H](OCCOC)[C@@H]2OP(=O)(S)OC[C@H]2O[C@@H](n3ccc(N)nc3=O)[C@H](OCCOC)[C@@H]2OP(=O)(S)OC[C@H]2O[C@@H](n3cnc4c(N)ncnc43)[C@H](OCCOC)[C@@H]2OP(=O)(S)OC[C@H]2O[C@@H](n3ccc(N)nc3=O)[C@H](OCCOC)[C@@H]2OP(=O)(S)OC[C@H]2O[C@@H](n3cnc4c(N)ncnc43)[C@H](OCCOC)[C@@H]2OP(=O)(S)OC[C@H]2O[C@@H](n3cc(C)c(=O)[nH]c3=O)C[C@@H]2OP(=O)(S)OC[C@H]2O[C@@H](n3ccc(N)nc3=O)[C@H](OCCOC)[C@@H]2OP(=O)(S)OC[C@H]2O[C@@H](n3cc(C)c(=O)[nH]c3=O)C[C@@H]2OP(=O)(S)OC[C@H]2O[C@@H](n3cnc4c(N)ncnc43)[C@H](OCCOC)[C@@H]2OP(=O)(S)OC[C@H]2O[C@@H](n3ccc(N)nc3=O)[C@H](OCCOC)[C@@H]2OP(=O)(S)OC[C@H]2O[C@@H](n3cnc4c(N)ncnc43)[C@H](OCCOC)[C@@H]2OP(=O)(S)OC[C@H]2O[C@@H](n3cnc4c(N)ncnc43)[C@H](OCCOC)[C@@H]2OP(=O)(S)OC[C@H]2O[C@@H](n3cnc4c(=O)[nH]c(N)nc43)[C@H](OCCOC)[C@@H]2OP(=O)(S)OC[C@H]2O[C@@H](n3cnc4c(N)ncnc43)[C@H](OCCOC)[C@@H]2OP(=O)(S)OC[C@H]2O[C@@H](n3cnc4c(N)ncnc43)[C@H](OCCOC)[C@@H]2OP(=O)(S)OC[C@H]2O[C@@H](n3cnc4c(N)ncnc43)[C@H](OCCOC)[C@@H]2O)[C@@H](CO)O[C@H]1n1ccc(N)nc1=O (some centres undefined)
- IC50 (BCL1 [14]): 1 µM
- Activity (Mus musculus [15]): Non-toxic
- Activity (Mus musculus [16]): Non-toxic
- Activity (Mus musculus [17]): Non-toxic
- Activity (Mus musculus [18]): Non-toxic
- Activity (Mus musculus [19]): Non-toxic
- Activity (Mus musculus [20]): Non-toxic
- Activity (Mus musculus [21]): Non-toxic
- inhibition (Mus musculus [22]): inactive
- inhibition (Mus musculus [23]): inactive

Structure (SMILES): Cc1cn(CC(=O)N(CCNC(=O)CN(CCNC(=O)CN(CCNC(=O)CN(CCNC(=O)CN(CCNC(=O)CN(CCNC(=O)CN(CCNC(=O)CN(CCNC(=O)CN(CCNC(=O)CN(CCNC(=O)CN(CCNC(=O)CN(CCN)C(=O)Cn2ccc(N)nc2=O)C(=O)Cn2cnc3c(N)ncnc32)C(=O)Cn2ccc(N)nc2=O)C(=O)Cn2cnc3c(N)ncnc32)C(=O)Cn2cnc3c(=O)[nH]c(N)nc32)C(=O)Cn2cnc3c(N)ncnc32)C(=O)Cn2cc(C)c(=O)[nH]c2=O)C(=O)Cn2cnc3c(=O)[nH]c(N)nc32)C(=O)Cn2cnc3c(N)ncnc32)C(=O)Cn2ccc(N)nc2=O)C(=O)Cn2cnc3c(N)ncnc32)CC(=O)NCCN(CC(=O)NCCN(CC(=O)NCCN(CC(=O)N[C@@H](CCCCN)C(N)=O)C(=O)Cn2cnc3c(=O)[nH]c(N)nc32)C(=O)Cn2cnc3c(N)ncnc32)C(=O)Cn2cc(C)c(=O)[nH]c2=O)c(=O)[nH]c1=O
- IC50 (BCL1 [24]): 0.9 µM
